In ChEMBL document CHEMBL4350961, “Discovery of Pyrrolo[3,2- d]pyrimidin-4-one Derivatives as a New Class of Potent and Cell-Active Inhibitors of P300/CBP-Associated Factor Bromodomain” (J Med Chem, 2019):
Calls of active or inactive are those of the source. The rule behind the calls is not given here.

Legend:
[1] = target: Tyrosine-protein kinase receptor TYRO3 (Homo sapiens) (UniProt Q06418); experiment: Inhibition of human RSE (451 to end residues) using KVEKIGEGTYGVVYK as substrate measured after 40 mins in presence of [gamma33P]ATP by scintillation counting method
Tyrosine-protein kinase receptor TYRO3 (Homo sapiens), sequence (Q06418 whole entry): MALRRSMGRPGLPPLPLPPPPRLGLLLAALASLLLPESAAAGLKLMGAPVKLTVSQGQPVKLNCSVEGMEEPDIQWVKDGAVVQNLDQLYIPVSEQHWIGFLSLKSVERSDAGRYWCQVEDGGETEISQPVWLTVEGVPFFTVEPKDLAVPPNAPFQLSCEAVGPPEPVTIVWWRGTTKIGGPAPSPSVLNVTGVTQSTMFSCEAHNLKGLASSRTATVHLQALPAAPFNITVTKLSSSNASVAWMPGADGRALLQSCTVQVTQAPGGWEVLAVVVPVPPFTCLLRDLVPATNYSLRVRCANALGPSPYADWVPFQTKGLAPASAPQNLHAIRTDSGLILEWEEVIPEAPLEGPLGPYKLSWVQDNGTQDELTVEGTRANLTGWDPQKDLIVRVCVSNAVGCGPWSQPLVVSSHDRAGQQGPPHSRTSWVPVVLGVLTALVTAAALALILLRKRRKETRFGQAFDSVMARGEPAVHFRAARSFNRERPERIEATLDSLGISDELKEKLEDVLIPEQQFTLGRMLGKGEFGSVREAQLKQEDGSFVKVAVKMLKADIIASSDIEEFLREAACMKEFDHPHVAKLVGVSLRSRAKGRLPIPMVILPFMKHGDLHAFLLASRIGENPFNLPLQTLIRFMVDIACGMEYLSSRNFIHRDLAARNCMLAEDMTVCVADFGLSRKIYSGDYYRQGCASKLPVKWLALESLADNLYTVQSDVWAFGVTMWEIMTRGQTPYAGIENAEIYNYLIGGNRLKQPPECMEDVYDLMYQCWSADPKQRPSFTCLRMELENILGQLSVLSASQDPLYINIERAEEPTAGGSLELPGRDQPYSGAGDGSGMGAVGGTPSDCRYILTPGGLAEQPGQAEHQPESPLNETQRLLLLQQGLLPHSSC
Procedure, shortened: (§1)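 Kinase panel of 422 kinases screened by Eurofins KinaseProfiler at a single test-compound concentration of 10 µM.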

[2] = system: Calcium/calmodulin-dependent protein kinase kinase 2 (Homo sapiens), Q96RR4 [T85S]; experiment: Inhibition of recombinant full-length human CAMKk2 T85S mutant at 10 uM using calmodulin as substrate measured after 40 mins in presence of [gamma33P]ATP by scintillation counting method
Homo sapiens = species on record: Homo sapiens; experiment: Inhibition of recombinant full-length human PI3K p110delta/p85alpha N253S mutant at 10 uM using phosphatidylinositol-4, 5-bisphosphate as substrate measured after 40 mins by fluorescence assay
[3] = target: NUAK family SNF1-like kinase 2 (Homo sapiens) (UniProt Q9H093); experiment: Inhibition of recombinant full-length human NUAK2 at 10 uM using KKKVSRSGLYRSPSMPENLNRPR as substrate measured after 40 mins in presence of [gamma33P]ATP by scintillation counting method
NUAK family SNF1-like kinase 2 (Homo sapiens), sequence (Q9H093 whole entry): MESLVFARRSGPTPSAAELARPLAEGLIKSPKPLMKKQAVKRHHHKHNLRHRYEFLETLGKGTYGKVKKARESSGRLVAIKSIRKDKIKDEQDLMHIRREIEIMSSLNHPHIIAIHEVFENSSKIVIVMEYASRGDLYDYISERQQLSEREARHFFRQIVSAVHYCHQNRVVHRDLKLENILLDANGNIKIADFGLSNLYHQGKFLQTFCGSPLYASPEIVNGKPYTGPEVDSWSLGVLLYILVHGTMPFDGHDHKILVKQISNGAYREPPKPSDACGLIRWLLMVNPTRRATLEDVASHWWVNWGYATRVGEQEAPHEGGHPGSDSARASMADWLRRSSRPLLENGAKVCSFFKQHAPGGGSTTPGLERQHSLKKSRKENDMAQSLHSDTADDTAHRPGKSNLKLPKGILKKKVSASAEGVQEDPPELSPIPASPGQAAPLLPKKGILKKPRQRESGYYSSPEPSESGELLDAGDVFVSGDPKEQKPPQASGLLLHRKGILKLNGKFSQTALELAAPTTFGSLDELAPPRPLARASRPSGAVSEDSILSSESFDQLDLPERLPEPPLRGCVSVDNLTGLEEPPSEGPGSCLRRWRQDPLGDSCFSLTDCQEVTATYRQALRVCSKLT

[4] = target: Ephrin type-A receptor 1 (Homo sapiens) (UniProt P21709); experiment: Inhibition of recombinant human EphA1 (568 to end residues) at 10 uM using KKKSPGEYVNIEF as substrate measured after 40 mins in presence of [gamma33P]ATP by scintillation counting method
[5] = target: Serine/threonine-protein kinase TAO2 (Homo sapiens) (UniProt Q9UL54); experiment: Inhibition of human TAO2 (1 to 320 residues) using myelin basic protein as substrate measured after 40 mins in presence of [gamma33P]ATP by scintillation counting method
[6] = target: Serine/threonine-protein kinase Chk2 (Homo sapiens) (UniProt O96017); experiment: Inhibition of recombinant human CHK2 (5 to end residues) at 10 uM using KKKVSRSGLYRSPSMPENLNRPR as substrate measured after 40 mins in presence of [gamma33P]ATP by scintillation counting method
Serine/threonine-protein kinase Chk2 (Homo sapiens), sequence (O96017 whole entry): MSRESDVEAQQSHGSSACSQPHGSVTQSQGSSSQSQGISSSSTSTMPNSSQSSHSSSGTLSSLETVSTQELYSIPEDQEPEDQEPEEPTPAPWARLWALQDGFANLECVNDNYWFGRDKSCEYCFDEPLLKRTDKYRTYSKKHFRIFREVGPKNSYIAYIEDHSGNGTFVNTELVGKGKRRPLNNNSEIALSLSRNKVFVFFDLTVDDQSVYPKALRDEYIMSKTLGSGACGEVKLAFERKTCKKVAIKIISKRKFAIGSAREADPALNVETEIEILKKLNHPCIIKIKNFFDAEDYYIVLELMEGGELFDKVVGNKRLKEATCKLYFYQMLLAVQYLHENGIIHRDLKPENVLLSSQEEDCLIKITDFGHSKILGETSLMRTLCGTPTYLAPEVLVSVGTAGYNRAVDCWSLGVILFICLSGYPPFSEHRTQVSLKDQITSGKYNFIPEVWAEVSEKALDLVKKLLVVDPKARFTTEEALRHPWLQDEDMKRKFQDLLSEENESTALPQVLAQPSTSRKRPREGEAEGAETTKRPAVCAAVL

[7] = system: Hepatocyte growth factor receptor (Homo sapiens), P08581 [Y1230D]; experiment: Inhibition of recombinant human MET A1209G/V1290L/Y1248D mutant (974 to end residues) at 10 uM using KKKGQEEEYVFIE as substrate measured after 40 mins in presence of [gamma33P]ATP by scintillation counting method
[8] = target: Serine/threonine-protein kinase pim-3 (Homo sapiens) (UniProt Q86V86); experiment: Inhibition of recombinant human Pim3 (2 to end residues) at 10 uM using RSRHSSYPAGT as substrate measured after 40 mins in presence of [gamma33P]ATP by scintillation counting method
[9] = target: Tyrosine-protein kinase Lyn (Homo sapiens) (UniProt P07948); experiment: Inhibition of recombinant full-length human Lyn at 10 uM using poly(Glu, Tyr) 4:1 as substrate measured after 40 mins in presence of [gamma33P]ATP by scintillation counting method
[10] = target: Bromodomain and PHD finger-containing protein 3 (Homo sapiens) (UniProt Q9ULD4); experiment: Binding affinity to human N-terminal His-tagged BRPF3 assessed as change in melting temperature at 10 uM by SYPRO orange dye-based fluorescence assay
Procedure, shortened: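 Thermal shift with His-tagged human bromodomain at 2 μM final in 10 mM HEPES pH 7.5, 500 mM NaCl. Compound at 10 μM final with 0.1% DMSO; SYPRO Orange at 1:1000. Equilibrated 3 min at 25 °C, then heated from 25 to 95 °C at 1 °C/min. Melting temperature shift taken from fluorescence; at least duplicate.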

[11] = target: Calcium/calmodulin-dependent protein kinase type 1D (Homo sapiens) (UniProt Q8IU85); experiment: Inhibition of recombinant full-length human CaMK1delta at 10 uM using calmodulin as substrate measured after 40 mins in presence of [gamma33P]ATP by scintillation counting method
[12] = target: SWI/SNF-related matrix-associated actin-dependent regulator of chromatin subfamily A member 2 (Homo sapiens) (UniProt P51531); experiment: Binding affinity to human partial length SMARCA2 (S1377 to Q1486 residues) expressed in bacterial expression system at 1 uM by BROMOscan assay
SWI/SNF-related matrix-associated actin-dependent regulator of chromatin subfamily A member 2 (Homo sapiens), sequence (P51531 whole entry, the tested form may be a part): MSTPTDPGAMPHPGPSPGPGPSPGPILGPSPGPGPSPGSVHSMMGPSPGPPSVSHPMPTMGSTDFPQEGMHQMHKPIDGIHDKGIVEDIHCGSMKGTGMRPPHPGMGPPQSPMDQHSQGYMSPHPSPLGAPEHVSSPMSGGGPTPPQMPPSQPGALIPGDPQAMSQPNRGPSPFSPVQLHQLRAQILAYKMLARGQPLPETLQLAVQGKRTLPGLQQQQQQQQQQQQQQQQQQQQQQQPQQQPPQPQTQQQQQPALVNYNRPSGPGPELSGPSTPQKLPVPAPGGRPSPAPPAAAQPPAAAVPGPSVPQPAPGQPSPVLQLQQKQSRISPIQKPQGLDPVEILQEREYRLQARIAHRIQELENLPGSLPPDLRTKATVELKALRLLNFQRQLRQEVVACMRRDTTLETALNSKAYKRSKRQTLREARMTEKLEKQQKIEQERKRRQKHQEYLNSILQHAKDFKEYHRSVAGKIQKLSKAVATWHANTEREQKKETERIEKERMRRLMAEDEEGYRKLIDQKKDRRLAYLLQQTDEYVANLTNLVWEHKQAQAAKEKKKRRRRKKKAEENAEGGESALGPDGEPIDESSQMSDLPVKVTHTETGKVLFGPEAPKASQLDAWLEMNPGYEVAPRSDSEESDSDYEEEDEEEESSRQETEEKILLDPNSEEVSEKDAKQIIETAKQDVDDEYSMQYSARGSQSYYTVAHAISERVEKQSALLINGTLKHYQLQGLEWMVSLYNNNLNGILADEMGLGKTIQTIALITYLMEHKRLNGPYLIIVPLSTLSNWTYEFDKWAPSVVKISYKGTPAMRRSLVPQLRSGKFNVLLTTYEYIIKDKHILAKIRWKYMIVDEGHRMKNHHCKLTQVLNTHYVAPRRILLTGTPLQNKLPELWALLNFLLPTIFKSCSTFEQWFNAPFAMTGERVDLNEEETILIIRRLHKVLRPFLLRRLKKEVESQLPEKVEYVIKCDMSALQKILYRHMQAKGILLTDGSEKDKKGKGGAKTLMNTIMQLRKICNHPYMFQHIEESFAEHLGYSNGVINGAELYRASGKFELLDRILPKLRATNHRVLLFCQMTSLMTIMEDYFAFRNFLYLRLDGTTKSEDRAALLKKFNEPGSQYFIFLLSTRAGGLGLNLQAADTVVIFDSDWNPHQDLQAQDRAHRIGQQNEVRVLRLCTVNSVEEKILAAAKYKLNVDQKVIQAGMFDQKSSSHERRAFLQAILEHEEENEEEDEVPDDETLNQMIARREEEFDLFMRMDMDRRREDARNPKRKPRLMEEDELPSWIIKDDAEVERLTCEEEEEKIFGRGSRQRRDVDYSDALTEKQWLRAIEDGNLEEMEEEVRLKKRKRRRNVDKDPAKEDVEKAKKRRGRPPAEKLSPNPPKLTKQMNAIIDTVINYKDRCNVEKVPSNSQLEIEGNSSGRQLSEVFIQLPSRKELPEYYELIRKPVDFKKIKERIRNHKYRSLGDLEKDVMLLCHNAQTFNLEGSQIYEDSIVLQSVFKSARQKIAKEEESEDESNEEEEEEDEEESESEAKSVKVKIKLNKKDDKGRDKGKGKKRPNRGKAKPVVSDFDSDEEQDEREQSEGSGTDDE
Procedure, shortened: (§2)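 BROMOscan bromodomain cross-screen run by an outside service, compound at 1 µM against 32 recombinant bromodomains. Binding given as percent of control.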

[13] = target: Nucleosome-remodeling factor subunit BPTF (Homo sapiens, UniProt Q12830); experiment: Binding affinity to human partial length FALZ (S2791 to H2911 residues) expressed in bacterial expression system at 1 uM by BROMOscan assay; procedure, shortened: as §2
[14] = target: Insulin-like growth factor 1 receptor (Homo sapiens) (UniProt P08069); experiment: Inhibition of recombinant human activated IGF1R (959 to end residues) at 10 uM using KKKSPGEYVNIEFG as substrate measured after 40 mins in presence of [gamma33P]ATP by scintillation counting method
[15] = target: Aurora kinase B (Homo sapiens) (UniProt Q96GD4); experiment: Inhibition of recombinant full-length human AURKB at 10 uM using AKRRRLSSLRA as substrate measured after 40 mins in presence of [gamma33P]ATP by scintillation counting method
[16] = target: Serine/threonine-protein kinase NIM1 (Homo sapiens) (UniProt Q8IY84); experiment: Inhibition of recombinant full-length human NIM1 at 10 uM using KKKVSRSGLYRSPSMPENLNRPR as substrate measured after 40 mins in presence of [gamma33P]ATP by scintillation counting method
Serine/threonine-protein kinase NIM1 (Homo sapiens), sequence (Q8IY84 whole entry): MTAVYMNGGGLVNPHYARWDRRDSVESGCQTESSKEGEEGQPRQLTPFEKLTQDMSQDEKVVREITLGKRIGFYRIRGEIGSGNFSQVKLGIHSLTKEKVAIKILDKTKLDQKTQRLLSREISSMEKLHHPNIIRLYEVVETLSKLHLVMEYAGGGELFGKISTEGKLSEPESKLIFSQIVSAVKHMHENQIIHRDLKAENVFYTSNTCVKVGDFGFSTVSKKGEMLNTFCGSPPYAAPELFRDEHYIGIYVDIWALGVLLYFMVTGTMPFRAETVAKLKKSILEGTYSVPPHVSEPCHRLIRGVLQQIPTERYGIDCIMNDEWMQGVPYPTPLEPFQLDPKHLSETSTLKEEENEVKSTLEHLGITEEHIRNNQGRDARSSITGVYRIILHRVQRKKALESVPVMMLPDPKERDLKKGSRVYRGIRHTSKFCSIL

[17] = target: MAP kinase-activated protein kinase 3 (Homo sapiens) (UniProt Q16644); experiment: Inhibition of recombinant human MAPKAPK3 (2 to end residues) at 10 uM using KKLNRTLSVA as substrate measured after 40 mins in presence of [gamma33P]ATP by scintillation counting method
MAP kinase-activated protein kinase 3 (Homo sapiens), sequence (Q16644 whole entry, looked up): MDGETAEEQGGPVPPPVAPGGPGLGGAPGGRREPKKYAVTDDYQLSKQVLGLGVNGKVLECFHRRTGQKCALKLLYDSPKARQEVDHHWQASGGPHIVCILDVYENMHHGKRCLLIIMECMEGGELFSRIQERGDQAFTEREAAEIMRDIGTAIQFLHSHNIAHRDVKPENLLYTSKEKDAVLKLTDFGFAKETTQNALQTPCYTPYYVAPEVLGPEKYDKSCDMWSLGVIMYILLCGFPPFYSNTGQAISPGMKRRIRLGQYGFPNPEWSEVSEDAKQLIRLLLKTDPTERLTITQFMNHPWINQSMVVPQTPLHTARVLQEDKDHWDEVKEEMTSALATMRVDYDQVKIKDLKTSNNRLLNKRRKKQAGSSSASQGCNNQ

[18] = target: Homeodomain-interacting protein kinase 4 (Homo sapiens) (UniProt Q8NE63); experiment: Inhibition of recombinant full-length human HIPK4 at 10 uM using RRRFRPASPLRGPPK as substrate measured after 40 mins in presence of [gamma33P]ATP by scintillation counting method
[19] = target: Dual specificity mitogen-activated protein kinase kinase 4 (Homo sapiens) (UniProt P45985); experiment: Inhibition of recombinant human MKK4 (34 to end residues) at 10 uM using unactive JNK1a1 as substrate measured after 40 mins in presence of [gamma33P]ATP by scintillation counting method
[20] = system: Tyrosine-protein kinase Blk (Homo sapiens), P51451 [UNDEFINED MUTATION]; experiment: Inhibition of full-length recombinant human BLK M287V mutant at 10 uM using poly(Glu, Tyr) 4:1 as substrate measured after 40 mins in presence of [gamma33P]ATP by scintillation counting method; procedure, shortened: as §1
[21] = target: Calcium/calmodulin-dependent protein kinase type 1G (Homo sapiens) (UniProt Q96NX5); experiment: Inhibition of human CaMK1gamma; procedure, shortened: as §1
[22] = Oral bioavailability in Sprague-Dawley rat at 10 mg/kg administered via gavage by LC-MS/MS analysis; type: ADME, organism-based; conditions: in vivo

CN1C[C@H](Nc2nc3cc[nH]c3c(=O)n2C)C[C@H](c2ccc3c(c2)OCCO3)C1
inhibition [1]: inactive | inhibition [2]: inactive | inhibition (Homo sapiens): inactive | inhibition [3]: inactive | inhibition [4]: inactive | inhibition [5]: inactive | inhibition [6]: inactive | inhibition [7]: inactive | inhibition [8]: inactive | inhibition [9]: inactive | ΔTm [10]: 1.7 °C | inhibition [11]: inactive | Activity [12]: inactive | Activity [13]: Active | inhibition [14]: inactive | inhibition [15]: inactive | inhibition [16]: inactive | inhibition [17]: inactive | inhibition [18]: inactive | inhibition [19]: inactive | inhibition [20]: inactive | inhibition [21]: inactive | bioavailability [22]: 52%
